The values that follow come from ChEMBL document CHEMBL2331506, “Design, synthesis, antiviral and cytostatic evaluation of novel isoxazolidine nucleotide analogues with a carbamoyl linker” (Bioorg Med Chem, 2013).

SMILES strings stand for the structures. Active and inactive are the calls of the source. The rule behind the calls is not given here.

The subject of data set [1] is Human alphaherpesvirus 1. Description: Antiviral activity against Herpes simplex virus 1 KOS infected in human HEL cells assessed as reduction of virus-induced cytopathogenicity at 250 uM. Type of data set: functional, organism-based. A digest of the protocol: (§1)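 Confluent monolayers (HEL fibroblasts, Vero, or HeLa cells as listed) were infected with 100 CCID50 of virus in the presence of varying compound concentrations. Virus-induced cytopathicity or plaque formation was scored once cytopathicity was complete in untreated infected controls. EC50 was taken as the concentration reducing cytopathogenicity or plaque formation by 50%.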
On the technique in general: Cytopathic effects are the visible damage that an infection or toxin causes in cultured cells.

Another data set deals with Influenza B virus. The data set can be described thus: Antiviral activity against Influenza B virus infected in dog MDCK cells assessed as reduction of virus-induced cytopathogenicity at 250 uM. It counts as functional, organism-based. A digest of the protocol: (§2)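 Confluent cell monolayers were infected with 100 CCID50 of virus while exposed to varying compound concentrations. Cytopathicity was scored once it was complete in untreated infected controls. EC50 was taken as the concentration that reduced virus-induced cytopathogenicity by 50%.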

The test system of data set [2] is Human immunodeficiency virus 2. The data set can be described thus: Antiviral activity against Human immunodeficiency virus 2 ROD infected in human CEM cells assessed as reduction of virus-induced giant cell formation at 250 uM after 4 to 5 days. To be noted: CCRF-CEM. It counts as functional, organism-based. A digest of the protocol:
(§3)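 CEM cells at 3 × 10^5 cells/mL were infected with HIV at 100 CCID50 per mL in the presence of compound dilutions. They were held 4–5 days at 37 °C in humidified CO2. Syncytium (giant cell) formation was scored microscopically, and EC50 was taken as the concentration inhibiting giant cell formation by 50%.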

Data set [3] in a line: Cytotoxicity against cat CRFK cells assessed as alteration of cell morphology up to 100 uM by microscopic analysis. Type of data set: cell-based, Felis catus. The method in brief: (§4)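 Uninfected host-cell cultures were exposed to compound and examined by microscopy. Cytotoxicity was expressed as the minimum cytotoxic concentration (MCC) causing a microscopically detectable alteration of normal cell morphology.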

Data set [4] concerns Influenza A virus. Description: Antiviral activity against Influenza A virus H1N1 infected in dog MDCK cells assessed as reduction of virus-induced cytopathogenicity at 250 uM. Type of data set: functional, organism-based. A digest of the protocol: as §2
Another data set has as its system MDCK. The data set can be described thus: Cytotoxicity against dog MDCK cells assessed as alteration of cell morphology up to 100 uM by microscopic analysis. It counts as cell-based, Canis lupus familiaris. A digest of the protocol: as §4
Data set [5] deals with Respiratory syncytial virus. The data set can be described thus: Antiviral activity against Respiratory syncytial virus long infected in human HeLa cells assessed as reduction of virus-induced cytopathogenicity at 250 uM. Type of data set: functional, organism-based. A digest of the protocol: as §1
For another data set, the system named is Vero. The data set can be described thus: Cytotoxicity against african green monkey Vero cells assessed as alteration of cell morphology up to 100 uM by microscopic analysis. To be noted: chlorocebus sabaeus. It counts as cell-based. A digest of the protocol: as §4
Another data set concerns Human alphaherpesvirus 2. Description: Antiviral activity against Herpes simplex virus 2 G infected in human HEL cells assessed as reduction of virus-induced cytopathogenicity at 250 uM. Conditions: strain G. Type of data set: functional, organism-based. The method in brief:
as §1

The next data set concerns Coxsackievirus B4. The data set can be described thus: Antiviral activity against Coxsackievirus B4 infected in african green monkey Vero cells assessed as reduction of virus-induced cytopathogenicity at 250 uM. It counts as functional, organism-based. A digest of the protocol: as §1
In data set [6] the test system is Human immunodeficiency virus 1. The data set can be described thus: Antiviral activity against Human immunodeficiency virus 1 3B infected in human CEM cells assessed as reduction of virus-induced giant cell formation at 250 uM after 4 to 5 days. To be noted: CCRF-CEM. Type of data set: functional, organism-based. The method in brief: as §3
The subject of another data set is Felid alphaherpesvirus 1. The data set can be described thus: Antiviral activity against Feline herpes virus infected in cat CRFK cells assessed as reduction of virus-induced cytopathogenicity at 250 uM. It counts as functional, organism-based.
Another data set concerns Sindbis virus. Description: Antiviral activity against Sindbis virus infected in african green monkey Vero cells assessed as reduction of virus-induced cytopathogenicity at 250 uM. Type of data set: functional, organism-based. A digest of the protocol: as §1
Data set [7] has as its system Mammalian orthoreovirus 1. Description: Antiviral activity against Reovirus 1 infected in african green monkey Vero cells assessed as reduction of virus-induced cytopathogenicity at 250 uM. Type of data set: functional, organism-based. A digest of the protocol: as §1
In a further data set the test system is HeLa. Description: Cytotoxicity against human HeLa cells assessed as alteration of cell morphology up to 100 uM by microscopic analysis. It counts as cell-based. The method in brief: as §4
Data set [8] deals with Human alphaherpesvirus 1. The data set can be described thus: Antiviral activity against thymidine kinase-deficient, ACV-resistant Herpes simplex virus 1 KOS infected in human HEL cells assessed as reduction of virus-induced cytopathogenicity at 250 uM. Type of data set: functional, organism-based. The method in brief: as §2
A further data set deals with Human respirovirus 3. Description: Antiviral activity against Parainfluenza virus 3 infected in african green monkey Vero cells assessed as reduction of virus-induced cytopathogenicity at 250 uM. Type of data set: functional, organism-based. A digest of the protocol:
as §1

Another data set relates to Punta Toro virus. The data set can be described thus: Antiviral activity against Punta Toro virus infected in african green monkey Vero cells assessed as reduction of virus-induced cytopathogenicity at 250 uM. Type of data set: functional, organism-based. A digest of the protocol:
as §1

In the next data set the test system is HEL. The data set can be described thus: Cytotoxicity against human HEL cells assessed as alteration of cell morphology up to 100 uM by microscopic analysis. Type of data set: cell-based. The method in brief:
as §4

The subject of a further data set is Feline coronavirus. Description: Antiviral activity against Feline coronavirus infected in cat CRFK cells assessed as reduction of virus-induced cytopathogenicity at 250 uM. It counts as functional, organism-based.
In data set [9] the test system is Vesicular stomatitis virus. Description: Antiviral activity against Vesicular stomatitis virus infected in human HeLa cells assessed as reduction of virus-induced cytopathogenicity at 250 uM. It counts as functional, organism-based. A digest of the protocol: as §2
Data set [10] concerns Vesicular stomatitis virus. The data set can be described thus: Antiviral activity against Vesicular stomatitis virus infected in human HEL cells assessed as reduction of virus-induced cytopathogenicity at 250 uM. It counts as functional, organism-based. A digest of the protocol:
as §2

For data set [11], the system named is Influenza A virus. The data set can be described thus: Antiviral activity against Influenza A virus H3N2 infected in dog MDCK cells assessed as reduction of virus-induced cytopathogenicity at 250 uM. Type of data set: functional, organism-based. A digest of the protocol: as §2

For the compound `CCOP(=O)(OCC)[C@@H]1C[C@H](C(=O)Nc2cccc(Br)c2)ON1C` (mixture of isomers), the inhibition entry (in the data set with Human alphaherpesvirus 1 [1]; in the data set on Influenza B virus; in data set [2]; in the data set on Influenza A virus [4]; in data set [5]; with Human alphaherpesvirus 2) was “inactive” each time. In addition, the inhibition result (in the data set with Coxsackievirus B4; in data set [6]; with Felid alphaherpesvirus 1; with Sindbis virus; in [7]; in the data set on Human alphaherpesvirus 1 [8]) was “inactive” each time. The inhibition entry (in the data set with Human respirovirus 3; in the data set on Punta Toro virus; with Feline coronavirus; in data set [9]; in data set [10]; in the data set with Influenza A virus [11]) was “inactive” each time. In addition, the Activity entry (in data set [3]; with MDCK; in the data set on Vero; in the data set on HeLa; with HEL) was “Non-toxic” throughout.
On to `CCOP(=O)(OCC)[C@@H]1C[C@H](C(=O)Nc2cccc(C#N)c2)ON1C` (racemic), for which the inhibition result (in the data set on Human alphaherpesvirus 1 [1]; in the data set on Influenza B virus; in data set [2]; in the data set on Influenza A virus [4]; in data set [5]; in the data set on Human alphaherpesvirus 2) was “inactive” in each case. Besides, the inhibition entry (with Coxsackievirus B4; in data set [6]; in the data set on Felid alphaherpesvirus 1; in the data set on Sindbis virus; in data set [7]; in the data set with Human alphaherpesvirus 1 [8]) was “inactive” throughout. For the same compound, the inhibition result (in the data set with Human respirovirus 3; in the data set on Punta Toro virus; in the data set on Feline coronavirus; in [9]; in data set [10]; in the data set on Influenza A virus [11]) was “inactive” each time. Further, the Activity entry (in data set [3]; with MDCK; in the data set with Vero; in the data set with HeLa; in the data set with HEL) was “Non-toxic” in each case.
Take `CCOP(=O)(OCC)[C@@H]1C[C@H](C(=O)Nc2cc(OC)c(OC)cc2C#N)ON1C` (mixture of isomers): the inhibition result (in the data set with Human alphaherpesvirus 1 [1]; in the data set with Influenza B virus; in data set [2]; with Influenza A virus [4]; in data set [5]; in the data set with Human alphaherpesvirus 2) was “inactive” throughout. Also, the inhibition result (with Coxsackievirus B4; in data set [6]; in the data set with Felid alphaherpesvirus 1; with Sindbis virus; in data set [7]; with Human alphaherpesvirus 1 [8]) was “inactive” throughout. Moreover, the inhibition entry (in the data set on Human respirovirus 3; in the data set on Punta Toro virus; in the data set on Feline coronavirus; in data set [9]; in [10]; in the data set on Influenza A virus [11]) was “inactive” throughout. Also, the Activity result (in data set [3]; in the data set on MDCK; with Vero; with HeLa; with HEL) was “Non-toxic” throughout.
For the compound `CCOP(=O)(OCC)[C@@H]1C[C@H](C(=O)Nc2cc(OC)cc(OC)c2)ON1C` (mixture of isomers), the inhibition result (in the data set with Human alphaherpesvirus 1 [1]; with Influenza B virus; in [2]; in the data set with Influenza A virus [4]; in [5]; with Human alphaherpesvirus 2) was “inactive” each time. In addition, the inhibition entry (in the data set on Coxsackievirus B4; in data set [6]; in the data set with Felid alphaherpesvirus 1; in the data set on Sindbis virus; in [7]; with Human alphaherpesvirus 1 [8]) was “inactive” each time. Further, the inhibition entry (in the data set on Human respirovirus 3; in the data set on Punta Toro virus; in the data set with Feline coronavirus; in data set [9]; in [10]; in the data set with Influenza A virus [11]) was “inactive” throughout. Also, the Activity result (in [3]; with MDCK; in the data set with Vero; in the data set on HeLa; in the data set on HEL) was “Non-toxic” throughout.
On to `CCOP(=O)(OCC)[C@@H]1C[C@H](C(=O)Nc2ccccc2C(C)=O)ON1C` (mixture of isomers), for which the inhibition entry (with Human alphaherpesvirus 1 [1]; in the data set with Influenza B virus; in data set [2]; with Influenza A virus [4]; in data set [5]; with Human alphaherpesvirus 2) was “inactive” throughout. The inhibition entry (in the data set with Coxsackievirus B4; in [6]; in the data set with Felid alphaherpesvirus 1; in the data set on Sindbis virus; in [7]; in the data set on Human alphaherpesvirus 1 [8]) was “inactive” each time. For the same compound, the inhibition result (in the data set on Human respirovirus 3; with Punta Toro virus; in the data set on Feline coronavirus; in data set [9]; in [10]; with Influenza A virus [11]) was “inactive” in each case. Besides, the Activity entry (in data set [3]; in the data set with MDCK; with Vero; with HeLa; in the data set with HEL) was “Non-toxic” each time.
For `CCOP(=O)(OCC)[C@@H]1C[C@H](C(=O)Nc2ccc(C)cc2)ON1C` (mixture of isomers), the inhibition entry (in the data set with Human alphaherpesvirus 1 [1]; with Influenza B virus; in data set [2]; in the data set with Influenza A virus [4]; in data set [5]; with Human alphaherpesvirus 2) was “inactive” in each case. Besides, the inhibition entry (with Coxsackievirus B4; in data set [6]; in the data set with Felid alphaherpesvirus 1; in the data set on Sindbis virus; in [7]; with Human alphaherpesvirus 1 [8]) was “inactive” throughout. Moreover, the inhibition entry (in the data set with Human respirovirus 3; in the data set on Punta Toro virus; with Feline coronavirus; in data set [9]; in [10]; in the data set with Influenza A virus [11]) was “inactive” each time. In addition, the Activity entry (in data set [3]; with MDCK; with Vero; in the data set with HeLa; in the data set with HEL) was “Non-toxic” each time.
